Hck-Nef inh: inhibitors of Nef-activated human Hck kinase, primary screen, biochemical, Z-Lyte FRET, 384-well, Hck-YEEI | 220,000 tested, 0.68% active | inhibition, % at 20 µM | Recombinant Hck-YEEI plus Nef, Z-Lyte FRET kinase assay | Tyrosine-protein kinase HCK (Homo sapiens), P08631;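 active = Hck-Nef kinase inhibition above about 50%, limit read from the data; inactive = inhibition below that limit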
Target sequence (P08631 whole entry, looked up): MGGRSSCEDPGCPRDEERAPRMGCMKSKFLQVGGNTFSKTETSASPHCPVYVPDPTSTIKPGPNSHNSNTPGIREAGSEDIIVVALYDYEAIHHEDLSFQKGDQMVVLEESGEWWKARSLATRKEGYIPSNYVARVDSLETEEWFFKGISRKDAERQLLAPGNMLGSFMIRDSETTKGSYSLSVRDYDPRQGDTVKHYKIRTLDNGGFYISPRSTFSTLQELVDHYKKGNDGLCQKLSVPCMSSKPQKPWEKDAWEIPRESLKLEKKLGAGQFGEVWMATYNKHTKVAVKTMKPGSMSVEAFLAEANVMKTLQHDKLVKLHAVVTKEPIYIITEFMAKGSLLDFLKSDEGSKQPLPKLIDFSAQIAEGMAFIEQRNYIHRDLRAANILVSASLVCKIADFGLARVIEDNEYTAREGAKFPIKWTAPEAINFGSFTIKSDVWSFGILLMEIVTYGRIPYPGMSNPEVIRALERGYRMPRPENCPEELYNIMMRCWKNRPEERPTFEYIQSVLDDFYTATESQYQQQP
Runt-SMMHC FRET: inhibitors of RUNX1 Runt–CBFb-SMMHC binding, primary screen, biochemical, FRET, Cerulean-Runt, Venus-CBFb-SMMHC, uHTS; Cerulean-Runt/Venus-CBFb-SMMHC FRET ratio 530/480, 1 h; inhibition, % at 20 µM; 220,000 tested, 0.74% active;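 active = mean inhibition across duplicate retests at 20 µM reaching about 50%, limit read from the data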;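 also: inhibitors lower the FRET ratio by blocking Runt binding to CBFb-SMMHC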
Tb hexokinase: Trypanosoma brucei hexokinase 1 inhibitors, primary screen, biochemical, G6PDH-coupled NADH absorbance, MLSCN library. hexokinase 1 [Trypanosoma brucei]. recombinant TbHK1, G6PDH-coupled NADH A340. inhibition, % at 10 µM. 220,000 tested, 0.11% active. AID 1430, 2008;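 active = inhibition of 50% or more in the single-dose primary screen; inactive = inhibition below 50%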
RanGTP-Impb inh: inhibitors of RanGTP-importin-beta interaction, primary screen, biochemical, FRET, CFP-Ran, YFP-importin-beta, homogeneous; Ran GTPase (GTP-bound) - importin-beta complex; cell-free CFP-Ran/YFP-importin-beta FRET ratio; inhibition, % (concentration not given with the values); 300,000 tested, 1.1% active; AID 2216, 2009;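 active = more than half of the replicate wells show a fall in the fluorescence ratio signal beyond about 16%, limit read from the data, passing the limit was not always enough; inconclusive = exactly half of the replicate wells pass the set limit; inactive = fewer than half of replicates pass the limit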
Runt-CBFb FRET: inhibitors of RUNX1 Runt–CBFb binding, primary screen, biochemical, FRET, Cerulean-Runt, Venus-CBFb, uHTS. Runt-related transcription factor 1 (Homo sapiens) + Core-binding factor subunit beta …. Cerulean-Runt/Venus-CBFb FRET ratio 530/480, 1 h. inhibition, % at 20 µM. 220,000 tested, 0.46% active. AID 1496, 2009;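 active = inhibition over about 50% at 20 µM in the single-dose screen, limit read from the data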
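test system = Cerulean-Runt domain fusion protein, energy donor | probe or stimulus = Venus-CBFb binding partner, 100 nM | incubation = two 1 h room-temperature incubations shielded from light | detection = fluorescence energy transfer, 422 nm excitation, 530/480 nm emission | measure = loss of energy transfer signal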
A number is an active result; - = inactive; ? = inconclusive; . = not tested or not shown; + = active, no number. Hits are enriched below; roughly 1.9% of the tested compounds scored in any of these assays.

SMILES | Hck-Nef inh | Runt-SMMHC FRET | Tb hexokinase | RanGTP-Impb inh | Runt-CBFb FRET
CCc1nc2nc(C)c(NS(=O)(=O)c3ccc(Cl)s3)c(=O)n2[nH]1 | . | . | . | - | .
CCOC(=O)N1CC=C2C(C#N)=C(N)C(C#N)(C#N)[C@H](c3ccsc3)[C@H]2C1 | - | - | - | - | -
C#CCOc1ccc(C2C3=C(CC(C)(C)CC3=O)N(CC(=O)O)C3=C2C(=O)CC(C)(C)C3)cc1 | . | . | . | 162 | .
CCN(CC)CCCn1c2c(c(SCC(=O)N3CCCc4ccccc43)nc1=O)CCC2 | . | . | . | - | .
Cc1cc(C)c2c(N)c3cccc(C)c3nc2n1 | - | 79 | - | 126 | -
N#Cc1cc2c(=O)n3ccccc3nc2n(-c2ccccc2Cl)c1=O | + | 89.6 | - | 135.9 | -
COC(=O)N1CCc2c(sc(NC(=O)C3COc4ccccc4O3)c2C(N)=O)C1 (stereo not drawn) | . | . | . | - | .
COCCCn1c(C(=O)NCCN2CCOCC2)cc2c(=O)n3cccc(C)c3nc21 | . | . | . | - | .
COc1ccc(/C=C/C(=O)NC2CCCCCCC2)cc1S(=O)(=O)N1CCOCC1 | - | - | - | - | -
Nc1cccc2c1C(=O)N(Cc1cccc(Cl)c1)C2=O | - | 92.9 | - | - | -
CCc1ccc(C(C(=O)NC2CCCCC2)N(C(=O)c2csnn2)C2CC2)cc1 (stereo not drawn) | . | . | . | - | .
Cc1ccc2nc(CSc3nc(C)cc(C)c3C#N)[nH]c2c1 | - | - | - | 29.0 | -
N#Cc1c(NC(=O)c2ccc(Br)o2)n(-c2ccccc2)c2nc3ccccc3nc12 | - | 81 | - | 162 | -
O=C(Nc1cccc(Cl)c1)NC1CC2CCC(C1)N2Cc1ccco1 (stereo not drawn) | - | - | - | 33 | -
O=c1[nH]c(C2CCN(S(=O)(=O)c3ccc(F)cc3)CC2)nc2c1nnn2Cc1ccc2c(c1)OCCO2 | . | . | . | 19 | .
N#Cc1c(C#N)c(-c2ccccc2)n(-c2ccccc2)c1N | - | - | - | - | -
O=C(C1=C(O)C(=O)N(CCN2CCOCC2)C1c1ccccn1)c1cccs1 (stereo not drawn) | - | - | - | 26 | -
OCCN1CCN(C2CCC(c3ccc(F)cc3)c3ccc(F)cc32)CC1 (stereo not drawn) | . | . | . | - | .
Cc1cccc(/N=C/c2sc3ccccc3c2O)n1 | - | - | - | 33 | -
CCCn1nc(NC(=O)CC)c2cc3cccc(C)c3nc21 | . | . | . | 55.1 | .
CS/C(=N\S(=O)(=O)c1cccs1)Nc1ccc(Br)cc1F | - | - | - | - | -
Cc1cc(O)ccc1Nc1nc2ccccc2nc1Nc1ccc(O)cc1C | - | . | - | 37.3 | -
CC(C)c1c(C(=O)N/N=C/c2ccc(OCc3ccccc3)cc2)nnn1-c1nonc1N | . | . | . | + | .
COC(=O)/C(C#N)=C/c1c(N2CCN(C)CC2)nc2ccccn2c1=O | . | . | . | 107 | .
CC1Cc2ccccc2N1C(=O)CCS(=O)(=O)c1ccc2c(c1)NC(=O)CS2 (stereo not drawn) | . | . | . | - | .
SMILES | Hck-Nef inh | Runt-SMMHC FRET | Tb hexokinase | RanGTP-Impb inh | Runt-CBFb FRET
CC(/C=C1\SC(=S)N(NS(=O)(=O)c2ccccc2)C1=O)=C\c1ccccc1 | 74 | - | - | ? | -
COc1cccc(CN(C)Cc2cc(=O)oc3cc(O)c(Cl)cc23)c1 | . | . | . | 77 | .
COCCCNC(=O)c1c(N)n(/N=C/c2cccnc2)c2nc3ccccc3nc12 | - | - | - | - | -
Cc1cc(C(=O)O)ccc1-c1ccc(CO)o1 | - | - | - | - | -
O=c1c2ccccc2c(C=NC2CCN(Cc3ccccc3)CC2)c(O)n1Cc1ccc2c(c1)OCO2 | - | - | - | - | -
Cc1ccc(S(=O)(=O)n2nnc3ccccc32)c(C)c1C | - | - | - | - | -
O=C(CSc1n[nH]c(-c2cc(Cl)ccc2Cl)n1)NCCN1C(=O)CSC1=O | - | - | - | - | -
Cc1ccc2oc(=O)c3cc(C(=O)NCCN4CCN(C)CC4)sc3c2c1 | - | - | - | 26.5 | -
CN1CC=C2C(C#N)=C(N)C(C#N)(C#N)C(c3ccsc3)C2C1 (stereo not drawn) | - | 80 | - | 65 | 66
Cc1ccc(N=Nc2ccc(O)c3ncccc23)cc1C | - | - | - | ? | -
COc1ccc(C(CC(=O)Nc2cc([N+](=O)[O-])ccc2OC)c2ccccc2)cc1 (stereo not drawn) | - | - | - | - | -
Cc1cc(/C=C2\SC(=S)NC2=O)c(C)n1-c1cccc(O)c1 | 65 | - | - | 20 | -
Cc1ccc2nc(N3CCC(C(=O)O)CC3)nc(-c3ccccc3)c2c1 | - | - | - | - | -
CCN(CC)S(=O)(=O)c1cccc(NC(=O)CSc2nnc(N)s2)c1 | - | - | - | 30 | -
O=C(COc1ccc(/C=N/NC(=O)c2ccccc2O)cc1)Nc1ccccc1 | - | - | - | - | -
COc1ccc(N(C)C(=O)c2cn(C)c(=O)c3cc(OC)c(OC)cc23)cc1 | . | . | . | - | .
C=CCSc1nc(N2CCOCC2)c2c(c1C#N)CC(C)(C)N(C)C2 | - | - | - | ? | -
C(=N\Nc1nc2ccccc2[nH]1)/c1ccc2c(c1)OCO2 | - | - | - | - | -
CCCc1cc(=O)n2[nH]c(C)nc2n1 | - | - | - | 23 | -
Cc1cccn2c(=O)c3cc(C(=O)NCCN4CCOCC4)c(=N)n(CCCN4CCOCC4)c3nc12 | . | . | . | 131 | .
Cc1cc(C)n(C(C)CC(=O)Nc2ccc(-c3ccno3)cc2)n1 (stereo not drawn) | . | . | . | - | .
COc1ccc2nc3c(cc2c1)c(NC(=O)c1cccs1)nn3CC(C)C | - | 63 | - | 116 | 62
Cc1cc(C)c(C#N)c(SCc2ccccc2)n1 | - | - | - | - | -
Cc1ccc(/C=C/C2=Cc3c(sc(NC(=O)CSc4n[nH]c(N)n4)c3C#N)C(C)(C)C2)o1 | 64 | - | - | - | -
CCOc1cccc(-c2c(C(=O)N/N=C/c3cccs3)nnn2-c2nonc2N)c1 | . | . | . | - | .
Cc1nn(C)c(C(=O)Sc2cccc(Cl)c2)c1[N+](=O)[O-] | - | - | - | - | -
Cc1cccn2c(=O)c(/C=C(\C#N)S(=O)(=O)c3ccccc3)c(Oc3ccc(Cl)cc3)nc12 | - | - | - | 27 | -
Oc1c(CN2CCN(c3ccccn3)CC2)cc(Cl)c2cccnc12 | - | - | - | 24 | -
COc1ccc(C(=O)COc2ccccc2N2C(=O)C3C4C=CC(C4)C3C2=O)cc1 (stereo not drawn) | - | - | - | - | -

Screens deposited in PubChem BioAssay by several laboratories.
